Reference: ChEMBL document CHEMBL4043295, “Marbostat-100 Defines a New Class of Potent and Selective Antiinflammatory and Antirheumatic Histone Deacetylase 6 Inhibitors” (J Med Chem, 2018)
Calls of active or inactive are those of the source. The calls are words filed in the database; no cut-off is given here.

Key:
[1] = molecular target: Histone deacetylase 2 (Homo sapiens, UniProt Q92769); experiment: Inhibition of full length recombinant human C-terminal GST-tagged HDAC2 expressed in baculovirus-infected insect cells using RHKK(Ac)AMC as substrate after 60 mins by fluorimeter
[2] = molecular target: Histone deacetylase 3/Nuclear receptor corepressor 2 (HDAC3/NCoR2) (Homo sapiens, UniProt O15379); experiment: biochemical; format: cell-based
[3] = molecular target: Histone deacetylase 5 (Homo sapiens, UniProt Q9UQL6); experiment: Inhibition of recombinant human C-terminal His-tagged HDAC5 (656 to 1122 residues) expressed in baculovirus-infected insect cells using Boc-Lys(TFA)-AMC as substrate after 60 mins by fluorimeter
[4] = molecular target: T1, Histone deacetylase 11 (Homo sapiens, UniProt Q96DB2); experiment: Inhibition of recombinant human N-terminal His-tagged HDAC11 (1 to 347 residues) expressed in baculovirus-infected insect cells using RHKK(Ac)AMC as substrate by fluorimeter
T1 sequence (Q96DB2 whole entry): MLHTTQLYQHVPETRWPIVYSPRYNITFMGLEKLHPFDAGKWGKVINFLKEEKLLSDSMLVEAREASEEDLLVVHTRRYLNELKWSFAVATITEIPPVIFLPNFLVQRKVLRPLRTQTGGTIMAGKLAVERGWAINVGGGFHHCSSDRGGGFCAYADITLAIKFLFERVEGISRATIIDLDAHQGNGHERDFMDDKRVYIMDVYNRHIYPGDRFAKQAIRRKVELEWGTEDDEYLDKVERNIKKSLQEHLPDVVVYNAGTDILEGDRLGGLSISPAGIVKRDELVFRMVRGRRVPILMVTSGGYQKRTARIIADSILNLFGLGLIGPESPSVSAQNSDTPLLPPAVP

[5] = system: MV4-11; experiment: Cell cycle arrest in human MV4-11 cells at 50 nM to 1 uM after 24 hrs by propidium iodide staining-based flow cytometric method; format: functional
How it was run: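 Cells were stained with propidium iodide and analysed by flow cytometry for cell-cycle distribution and the subG1 fraction (fragmented DNA). Representative of at least two independent experiments.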

[6] = system: Mus musculus; experiment: In vivo inhibition of HDAC6 in DBA/1J mouse assessed as induction of tubulin acetylation in liver at 0.6 mg […] by Western blot method; format: functional, organism-based
[7] = system: Mus musculus; experiment: Antiarthritic activity in DBA/1J mouse collagen-induced arthritis model assessed as reduction of articular bone erosion in arthritic hind paw at 30 mg/kg, ip administered every morning for 12 to 14 days measured post last dose by microCT method relative to vehicle-treated control; format: functional, organism-based

Histone deacetylase 2, sequence (Q92769 whole entry): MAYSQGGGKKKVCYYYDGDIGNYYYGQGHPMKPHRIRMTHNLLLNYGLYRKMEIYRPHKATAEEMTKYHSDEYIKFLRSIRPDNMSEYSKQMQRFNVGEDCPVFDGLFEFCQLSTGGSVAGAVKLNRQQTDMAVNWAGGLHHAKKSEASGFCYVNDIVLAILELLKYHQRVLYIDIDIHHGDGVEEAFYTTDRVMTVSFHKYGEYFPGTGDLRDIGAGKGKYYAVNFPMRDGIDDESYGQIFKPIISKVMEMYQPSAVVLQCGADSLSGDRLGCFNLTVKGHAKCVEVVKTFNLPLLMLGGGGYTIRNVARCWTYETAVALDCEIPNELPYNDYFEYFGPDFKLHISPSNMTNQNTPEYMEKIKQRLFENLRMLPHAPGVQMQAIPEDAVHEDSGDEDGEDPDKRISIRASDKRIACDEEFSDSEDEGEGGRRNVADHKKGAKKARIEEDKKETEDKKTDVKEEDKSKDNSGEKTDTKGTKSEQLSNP
Histone deacetylase 5, sequence (Q9UQL6 whole entry, the tested form may be a part): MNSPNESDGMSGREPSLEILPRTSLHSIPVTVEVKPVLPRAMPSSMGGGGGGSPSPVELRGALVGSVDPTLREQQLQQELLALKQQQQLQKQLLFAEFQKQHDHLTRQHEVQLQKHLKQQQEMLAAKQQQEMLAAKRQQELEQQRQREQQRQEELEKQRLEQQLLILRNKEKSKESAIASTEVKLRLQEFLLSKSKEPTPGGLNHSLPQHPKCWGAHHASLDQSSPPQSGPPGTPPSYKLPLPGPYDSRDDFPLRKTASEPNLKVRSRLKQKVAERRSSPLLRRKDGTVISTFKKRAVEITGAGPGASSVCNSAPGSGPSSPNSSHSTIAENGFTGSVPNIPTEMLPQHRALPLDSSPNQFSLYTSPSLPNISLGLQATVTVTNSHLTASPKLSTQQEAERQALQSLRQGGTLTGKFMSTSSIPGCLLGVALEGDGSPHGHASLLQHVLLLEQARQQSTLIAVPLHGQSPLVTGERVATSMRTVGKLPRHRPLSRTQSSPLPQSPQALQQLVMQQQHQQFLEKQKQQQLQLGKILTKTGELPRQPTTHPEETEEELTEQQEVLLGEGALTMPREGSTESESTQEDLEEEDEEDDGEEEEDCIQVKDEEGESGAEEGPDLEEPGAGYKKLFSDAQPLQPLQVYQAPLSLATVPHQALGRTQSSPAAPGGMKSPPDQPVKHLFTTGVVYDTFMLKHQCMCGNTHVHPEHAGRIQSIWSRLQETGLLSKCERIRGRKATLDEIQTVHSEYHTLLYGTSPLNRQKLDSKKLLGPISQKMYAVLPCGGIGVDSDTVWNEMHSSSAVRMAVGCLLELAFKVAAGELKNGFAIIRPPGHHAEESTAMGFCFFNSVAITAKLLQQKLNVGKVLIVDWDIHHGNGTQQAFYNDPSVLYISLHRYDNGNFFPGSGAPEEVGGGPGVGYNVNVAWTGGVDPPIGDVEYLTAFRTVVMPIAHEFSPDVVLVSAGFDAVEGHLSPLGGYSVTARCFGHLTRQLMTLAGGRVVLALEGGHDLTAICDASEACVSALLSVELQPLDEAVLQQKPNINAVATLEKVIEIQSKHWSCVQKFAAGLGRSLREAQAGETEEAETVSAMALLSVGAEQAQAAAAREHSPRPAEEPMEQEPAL
Histone deacetylase 3/Nuclear receptor corepressor 2 (HDAC3/NCoR2), sequence (O15379 whole entry, the tested form may be a part): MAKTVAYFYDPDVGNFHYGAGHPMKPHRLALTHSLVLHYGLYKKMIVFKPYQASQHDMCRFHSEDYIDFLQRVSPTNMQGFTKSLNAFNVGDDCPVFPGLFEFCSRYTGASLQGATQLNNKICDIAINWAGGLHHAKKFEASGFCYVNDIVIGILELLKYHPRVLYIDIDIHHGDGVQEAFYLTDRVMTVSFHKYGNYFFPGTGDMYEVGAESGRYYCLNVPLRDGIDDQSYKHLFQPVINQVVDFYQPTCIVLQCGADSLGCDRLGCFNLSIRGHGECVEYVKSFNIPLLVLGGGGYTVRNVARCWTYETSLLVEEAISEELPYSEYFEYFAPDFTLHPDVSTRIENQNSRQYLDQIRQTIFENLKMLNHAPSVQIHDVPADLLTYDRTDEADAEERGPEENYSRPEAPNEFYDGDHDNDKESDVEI
Histone deacetylase 3/Nuclear receptor corepressor 2 (HDAC3/NCoR2), sequence (Q9Y618 whole entry, further chain, the tested form may be a part): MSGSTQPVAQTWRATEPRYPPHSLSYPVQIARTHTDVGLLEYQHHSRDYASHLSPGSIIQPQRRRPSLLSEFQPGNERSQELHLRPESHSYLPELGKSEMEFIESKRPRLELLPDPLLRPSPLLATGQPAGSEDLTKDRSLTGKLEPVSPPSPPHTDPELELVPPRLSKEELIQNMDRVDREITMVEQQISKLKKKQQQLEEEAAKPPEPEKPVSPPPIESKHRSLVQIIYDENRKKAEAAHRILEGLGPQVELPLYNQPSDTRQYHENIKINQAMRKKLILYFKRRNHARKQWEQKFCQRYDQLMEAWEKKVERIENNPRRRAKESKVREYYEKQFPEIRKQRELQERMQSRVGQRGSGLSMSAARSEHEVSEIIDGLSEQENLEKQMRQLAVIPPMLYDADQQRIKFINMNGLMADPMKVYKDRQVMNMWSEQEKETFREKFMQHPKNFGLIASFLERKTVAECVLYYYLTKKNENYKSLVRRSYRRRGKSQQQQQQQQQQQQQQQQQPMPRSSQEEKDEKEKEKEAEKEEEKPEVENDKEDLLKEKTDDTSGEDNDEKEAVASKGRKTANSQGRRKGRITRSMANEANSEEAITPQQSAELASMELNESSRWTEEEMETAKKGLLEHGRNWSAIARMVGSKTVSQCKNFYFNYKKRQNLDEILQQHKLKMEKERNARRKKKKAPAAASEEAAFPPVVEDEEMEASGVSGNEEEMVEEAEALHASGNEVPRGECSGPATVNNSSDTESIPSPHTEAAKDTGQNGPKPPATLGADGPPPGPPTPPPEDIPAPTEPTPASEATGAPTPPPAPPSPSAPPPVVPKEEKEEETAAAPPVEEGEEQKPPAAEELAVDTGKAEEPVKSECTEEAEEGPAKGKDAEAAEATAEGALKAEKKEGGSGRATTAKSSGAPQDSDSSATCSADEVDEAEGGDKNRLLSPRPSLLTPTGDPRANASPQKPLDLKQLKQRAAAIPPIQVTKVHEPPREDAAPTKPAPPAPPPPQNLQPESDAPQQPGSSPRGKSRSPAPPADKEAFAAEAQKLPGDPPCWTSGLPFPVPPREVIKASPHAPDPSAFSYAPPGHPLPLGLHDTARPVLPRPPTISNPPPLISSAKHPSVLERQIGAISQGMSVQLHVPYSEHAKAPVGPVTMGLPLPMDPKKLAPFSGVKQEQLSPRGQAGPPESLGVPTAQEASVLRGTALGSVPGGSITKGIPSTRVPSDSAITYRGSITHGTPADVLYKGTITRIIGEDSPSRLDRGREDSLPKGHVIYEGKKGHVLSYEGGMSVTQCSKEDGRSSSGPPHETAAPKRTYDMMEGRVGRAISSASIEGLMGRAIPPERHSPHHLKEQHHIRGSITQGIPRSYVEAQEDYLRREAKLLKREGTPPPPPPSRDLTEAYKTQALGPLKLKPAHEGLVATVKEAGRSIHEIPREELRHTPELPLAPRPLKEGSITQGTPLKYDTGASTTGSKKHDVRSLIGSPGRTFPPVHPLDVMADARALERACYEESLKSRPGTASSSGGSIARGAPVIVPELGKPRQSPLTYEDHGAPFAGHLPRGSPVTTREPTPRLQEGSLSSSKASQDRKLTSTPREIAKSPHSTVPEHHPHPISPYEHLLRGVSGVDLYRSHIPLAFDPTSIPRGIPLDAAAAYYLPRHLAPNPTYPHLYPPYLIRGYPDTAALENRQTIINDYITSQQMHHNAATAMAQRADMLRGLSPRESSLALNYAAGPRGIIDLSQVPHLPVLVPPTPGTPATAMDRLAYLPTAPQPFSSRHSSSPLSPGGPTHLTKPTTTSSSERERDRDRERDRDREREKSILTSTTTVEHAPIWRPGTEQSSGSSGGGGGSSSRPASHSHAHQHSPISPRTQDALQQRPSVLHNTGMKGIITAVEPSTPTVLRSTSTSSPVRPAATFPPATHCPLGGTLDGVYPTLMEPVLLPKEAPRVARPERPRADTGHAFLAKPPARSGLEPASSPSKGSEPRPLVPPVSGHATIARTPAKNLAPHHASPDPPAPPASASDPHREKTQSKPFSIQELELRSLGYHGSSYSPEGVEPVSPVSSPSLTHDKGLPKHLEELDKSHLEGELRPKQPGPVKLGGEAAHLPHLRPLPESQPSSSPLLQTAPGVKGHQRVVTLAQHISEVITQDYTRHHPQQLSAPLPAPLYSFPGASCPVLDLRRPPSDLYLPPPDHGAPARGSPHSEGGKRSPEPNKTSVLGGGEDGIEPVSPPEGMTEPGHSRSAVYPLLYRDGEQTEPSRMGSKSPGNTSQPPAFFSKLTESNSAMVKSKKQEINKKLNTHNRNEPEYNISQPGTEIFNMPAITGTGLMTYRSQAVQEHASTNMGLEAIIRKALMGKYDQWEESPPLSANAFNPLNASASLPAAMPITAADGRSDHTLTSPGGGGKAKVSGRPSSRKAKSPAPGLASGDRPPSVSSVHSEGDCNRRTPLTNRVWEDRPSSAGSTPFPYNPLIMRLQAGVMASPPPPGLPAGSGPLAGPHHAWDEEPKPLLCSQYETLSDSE

Ki [1]: 774 nM | Ki [2]: 306 nM | Ki [3]: 701 nM | Ki [4]: 495 nM
SMILES: CN1C(=O)C2CN(Cc3c2c2ccccc2n3Cc2ccc(C(=O)NO)cc2)C1=O (configuration not stated)
Activity [5]: inactive | inhibition [6]: Active | Activity [7]: Active
